{"source": "ChEMBL document CHEMBL4373687", "about": "“Introducing nitrogen atoms to amidoalkylindoles: potent and selective cannabinoid type 2 receptor agonists with improved aqueous solubility” (Medchemcomm, 2019)", "key": {"Cannabinoid receptor 2 [1]": {"molecular_target": "T1, Cannabinoid receptor 2 (Homo sapiens, UniProt P34972)", "T1 sequence (P34972 whole entry)": "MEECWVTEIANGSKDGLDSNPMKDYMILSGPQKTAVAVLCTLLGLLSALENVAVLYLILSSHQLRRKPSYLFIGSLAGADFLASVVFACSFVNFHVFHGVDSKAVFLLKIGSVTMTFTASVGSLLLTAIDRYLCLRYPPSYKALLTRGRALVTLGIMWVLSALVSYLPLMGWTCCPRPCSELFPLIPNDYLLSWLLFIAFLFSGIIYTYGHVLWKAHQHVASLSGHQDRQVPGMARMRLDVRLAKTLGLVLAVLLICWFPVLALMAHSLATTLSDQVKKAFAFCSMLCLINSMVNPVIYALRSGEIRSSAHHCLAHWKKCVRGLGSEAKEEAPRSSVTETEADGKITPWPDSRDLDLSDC", "assay": "Agonist activity at human CB2-receptor expressed in CHO-K1 cells coexpressing G-alpha16 at 10 uM by Fluo-4-AM dye based calcium mobilization assay", "type": "functional, cell-based", "procedure,_shortened": "(§1)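 CHO-K1 cells stably co-expressing Gα16 and human CB1 or CB2, seeded 24 h. Loaded with 2 μM fluo-4 AM in HBSS (with sulfinpyrazone, pH 7.4) at 37 °C for 45 min. Compound added and calcium fluorescence recorded (ex 485/em 525 nm). CP55940 positive control, DMSO negative control. Compounds with >50% activation at 10 μM got eight-point curves in triplicate, sigmoidal fit for EC50.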"}, "Cannabinoid receptor 2 [2]": {"molecular_target": "T1, Cannabinoid receptor 2", "assay": "Agonist activity at human CB2-receptor expressed in CHO-K1 cells coexpressing G-alpha16 by Fluo-4-AM dye based calcium mobilization assay", "type": "functional, cell-based", "conditions": "read-out: EC50; call rule not given here"}, "Cannabinoid receptor 2 [3]": {"molecular_target": "T1, Cannabinoid receptor 2", "assay": "Agonist activity at human CB2-receptor expressed in CHO-K1 cells coexpressing G-alpha16 assessed as maximum efficacy by Fluo-4-AM dye based calcium mobilization assay relative to CP55940", "type": "functional, cell-based", "procedure,_shortened": "as §1"}, "Cannabinoid receptor 1 [4]": {"molecular_target": "T2, Cannabinoid receptor 1 (Homo sapiens, UniProt P21554)", "T2 sequence (P21554 whole entry)": "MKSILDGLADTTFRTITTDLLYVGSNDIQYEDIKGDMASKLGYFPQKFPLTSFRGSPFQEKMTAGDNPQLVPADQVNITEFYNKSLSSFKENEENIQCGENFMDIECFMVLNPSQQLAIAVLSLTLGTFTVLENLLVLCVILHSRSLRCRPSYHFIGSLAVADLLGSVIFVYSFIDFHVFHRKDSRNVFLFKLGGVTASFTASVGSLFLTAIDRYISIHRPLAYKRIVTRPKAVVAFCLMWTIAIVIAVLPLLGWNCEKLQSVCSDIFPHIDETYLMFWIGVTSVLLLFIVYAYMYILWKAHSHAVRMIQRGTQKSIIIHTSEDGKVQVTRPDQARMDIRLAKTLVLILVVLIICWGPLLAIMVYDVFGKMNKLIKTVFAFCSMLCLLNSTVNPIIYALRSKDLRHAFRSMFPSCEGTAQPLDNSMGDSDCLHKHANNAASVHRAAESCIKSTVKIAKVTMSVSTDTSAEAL", "assay": "Agonist activity at human CB1-receptor expressed in CHO-K1 cells coexpressing G-alpha16 by Fluo-4-AM dye based calcium mobilization assay", "type": "cell-based", "conditions": "read-out: EC50"}, "Cannabinoid receptor 1 [5]": {"molecular_target": "T2, Cannabinoid receptor 1", "assay": "Agonist activity at human CB1-receptor expressed in CHO-K1 cells coexpressing G-alpha16 at 10 uM by Fluo-4-AM dye based calcium mobilization assay", "type": "cell-based", "conditions": "cho-k1, 10 µM", "procedure,_shortened": "as §1"}, "Cannabinoid receptor 1 [6]": {"molecular_target": "T2, Cannabinoid receptor 1", "assay": "Antagonist activity at human CB1-receptor expressed in CHO-K1 cells coexpressing G-alpha16 pre-incubated for 10 mins and later treated with 100 nM CB-receptor agonist, CP55940 by Fluo-4-AM dye based calcium mobilization assay", "type": "cell-based", "procedure,_shortened": "(§2)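 CHO-K1 cells stably co-expressing Gα16 and human CB1 or CB2, loaded with 2 μM fluo-4 AM in HBSS pH 7.4 at 37 °C for 45 min. Pre-incubated with compound for 10 min at room temperature, then CP55940 added at 100 nM. Peak calcium read over 60 s (ex 485/em 525 nm). Rimonabant positive control. Actives got eight-point curves in triplicate, sigmoidal fit for IC50.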"}, "[7]": {"assay": "Kinetic aqueous solubility of compound in phosphate-buffer containing 1% DMSO ultrasonicated for 10 mins at pH 7.4 measured using 60-95% methanol in water as gradient for 19 mins by HPLC analysis", "type": "physicochemical", "conditions": "pH 7.4, 10 min", "procedure,_shortened": "(§3)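 Kinetic solubility: 10 mM DMSO stock diluted into 10 mM phosphate buffer pH 7.4 or 1.4 (final 1% DMSO), sonicated 10 min at room temperature, filtered 0.22 μm. Quantified by C18 HPLC against a standard curve. Gradient 60–95% methanol/water with trifluoroacetic acid over 19 min at 1.0 mL/min. n = 3.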"}, "Cannabinoid receptor 1 [8]": {"molecular_target": "T2, Cannabinoid receptor 1", "assay": "Antagonist activity at human CB1-receptor expressed in CHO-K1 cells coexpressing G-alpha16 at 10 uM pre-incubated for 10 mins and later treated with 100 nM CB-receptor agonist, CP55940 by Fluo-4-AM dye based calcium mobilization assay", "type": "cell-based", "procedure,_shortened": "as §2"}, "Cannabinoid receptor 2 [9]": {"molecular_target": "T1, Cannabinoid receptor 2", "assay": "Antagonist activity at human CB2-receptor expressed in CHO-K1 cells coexpressing G-alpha16 at 10 uM pre-incubated for 10 mins and later treated with 100 nM CB-receptor agonist, CP55940 by Fluo-4-AM dye based calcium mobilization assay", "type": "functional, cell-based", "procedure,_shortened": "as §2"}, "Cannabinoid receptor 2 [10]": {"molecular_target": "T1, Cannabinoid receptor 2", "assay": "Antagonist activity at human CB2-receptor expressed in CHO-K1 cells coexpressing G-alpha16 pre-incubated for 10 mins and later treated with 100 nM CB-receptor agonist, CP55940 by Fluo-4-AM dye based calcium mobilization assay", "type": "functional, cell-based", "conditions": "cho-k1", "procedure,_shortened": "as §2"}, "Cannabinoid receptor 1 [11]": {"molecular_target": "T2, Cannabinoid receptor 1", "assay": "Agonist activity at human CB1-receptor expressed in CHO-K1 cells coexpressing G-alpha16 assessed as maximum efficacy by Fluo-4-AM dye based calcium mobilization assay relative to CP55940", "type": "cell-based", "procedure,_shortened": "as §1"}, "[12]": {"assay": "Kinetic aqueous solubility of compound in phosphate-buffer containing 1% DMSO ultrasonicated for 10 mins at pH 1.4 measured using 60-95% methanol in water as gradient for 19 mins by HPLC analysis", "type": "physicochemical", "conditions": "pH 1.4, 10 min", "procedure,_shortened": "as §3"}, "[13]": {"assay": "Kinetic aqueous solubility of compound in phosphate-buffer containing 1% DMSO ultrasonicated for 10 mins at pH 1.4 measured using 50-95% methanol in water as gradient for 23 mins by HPLC analysis", "type": "physicochemical", "conditions": "pH 1.4, 10 min", "procedure,_shortened": "(§4)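 Kinetic solubility: 10 mM DMSO stock diluted into 10 mM phosphate buffer pH 7.4 or 1.4 (final 1% DMSO), sonicated 10 min at room temperature, filtered 0.22 μm. Quantified by C18 HPLC against a standard curve. Gradient 50–95% methanol/water with trifluoroacetic acid over 23 min at 1.0 mL/min. n = 3.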"}, "[14]": {"assay": "Kinetic aqueous solubility of compound in phosphate-buffer containing 1% DMSO ultrasonicated for 10 mins at pH 7.4 measured using 50-95% methanol in water as gradient for 23 mins by HPLC analysis", "type": "physicochemical", "procedure,_shortened": "as §4"}, "[15]": {"assay": "Kinetic aqueous solubility of compound in phosphate-buffer containing 1% DMSO ultrasonicated for 10 mins at pH 1.4 by HPLC analysis", "type": "physicochemical", "conditions": "pH 1.4, 10 min", "procedure,_shortened": "(§5)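 Kinetic solubility: 10 mM DMSO stock diluted into 10 mM phosphate buffer at pH 7.4 or 1.4 (final 1% DMSO). Sonicated 10 min at room temperature and filtered through a 0.22 μm PTFE filter. Concentration determined by reversed-phase C18 HPLC (275/290 nm) against a standard curve. n = 3.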"}, "[16]": {"assay": "Kinetic aqueous solubility of compound in phosphate-buffer containing 1% DMSO ultrasonicated for 10 mins at pH 7.4 by HPLC analysis", "type": "physicochemical", "conditions": "pH 7.4, 10 min", "procedure,_shortened": "as §5"}}}
{"smiles": "O=C(NC12CC3CC(CC(C3)C1)C2)c1n[nH]c2ccccc12", "values": [{"measurement": "Activity", "setting": "Cannabinoid receptor 2 [1]", "value": "> 50", "unit": "%"}, {"measurement": "EC50", "setting": "Cannabinoid receptor 2 [2]", "value": 86, "unit": "nM"}, {"measurement": "Emax", "setting": "Cannabinoid receptor 2 [3]", "value": 73.9, "unit": "%"}, {"measurement": "EC50", "setting": "Cannabinoid receptor 1 [4]", "value": 17100, "unit": "nM"}, {"measurement": "Activity", "setting": "Cannabinoid receptor 1 [5]", "value": "> 50", "unit": "%"}, {"measurement": "IC50", "setting": "Cannabinoid receptor 1 [6]", "value": "Not Active"}, {"measurement": "Kinetic_solubility", "setting": "[7]", "value": "< 10", "unit": "uM/L"}, {"measurement": "log(Kinetic_solubility)", "setting": "[7]", "value": "< -5"}, {"measurement": "inhibition at 10 µM", "setting": "Cannabinoid receptor 1 [8]", "value": "< 50", "unit": "%"}, {"measurement": "inhibition", "setting": "Cannabinoid receptor 2 [9]", "value": "< 50", "unit": "%"}, {"measurement": "IC50", "setting": "Cannabinoid receptor 2 [10]", "value": "Not Active"}, {"measurement": "Emax", "setting": "Cannabinoid receptor 1 [11]", "value": 67.3, "unit": "%"}, {"measurement": "Kinetic_solubility", "setting": "[12]", "value": "< 10", "unit": "uM/L"}, {"measurement": "log(Kinetic_solubility)", "setting": "[12]", "value": "< -5"}]}
{"smiles": "O=C(NC12CC3CC(CC(C3)C1)C2)c1cn(CCN2CCOCC2)c2ncccc12", "values": [{"measurement": "Kinetic_solubility", "setting": "[13]", "value": 86.6, "unit": "uM/L"}, {"measurement": "log(Kinetic_solubility)", "setting": "[13]", "value": -4.06}, {"measurement": "Activity", "setting": "Cannabinoid receptor 2 [1]", "value": "> 50", "unit": "%"}, {"measurement": "EC50", "setting": "Cannabinoid receptor 2 [2]", "value": 48, "unit": "nM"}, {"measurement": "Emax", "setting": "Cannabinoid receptor 2 [3]", "value": 25.7, "unit": "%"}, {"measurement": "EC50", "setting": "Cannabinoid receptor 1 [4]", "value": "> 10000", "unit": "nM"}, {"measurement": "Activity", "setting": "Cannabinoid receptor 1 [5]", "value": "< 50", "unit": "%"}, {"measurement": "IC50", "setting": "Cannabinoid receptor 1 [6]", "value": "Not Active"}, {"measurement": "inhibition at 10 µM", "setting": "Cannabinoid receptor 1 [8]", "value": "< 50", "unit": "%"}, {"measurement": "inhibition", "setting": "Cannabinoid receptor 2 [9]", "value": "< 50", "unit": "%"}, {"measurement": "IC50", "setting": "Cannabinoid receptor 2 [10]", "value": "Not Active"}, {"measurement": "Kinetic_solubility", "setting": "[14]", "value": 69.43, "unit": "uM/L"}, {"measurement": "log(Kinetic_solubility)", "setting": "[14]", "value": -4.15}]}
{"smiles": "O=C(NC12CC3CC(CC(C3)C1)C2)c1nc2ccccc2n1CCCCCO", "values": [{"measurement": "Activity", "setting": "Cannabinoid receptor 2 [1]", "value": "> 50", "unit": "%"}, {"measurement": "EC50", "setting": "Cannabinoid receptor 2 [2]", "value": 67, "unit": "nM"}, {"measurement": "Emax", "setting": "Cannabinoid receptor 2 [3]", "value": 64, "unit": "%"}, {"measurement": "Kinetic_solubility", "setting": "[15]", "value": 96, "unit": "uM/L"}, {"measurement": "log(Kinetic_solubility)", "setting": "[15]", "value": -4.02}, {"measurement": "EC50", "setting": "Cannabinoid receptor 1 [4]", "value": "> 10000", "unit": "nM"}, {"measurement": "Activity", "setting": "Cannabinoid receptor 1 [5]", "value": "< 50", "unit": "%"}, {"measurement": "IC50", "setting": "Cannabinoid receptor 1 [6]", "value": "Not Active"}, {"measurement": "inhibition at 10 µM", "setting": "Cannabinoid receptor 1 [8]", "value": "< 50", "unit": "%"}, {"measurement": "Kinetic_solubility", "setting": "[16]", "value": 32.88, "unit": "uM/L"}, {"measurement": "log(Kinetic_solubility)", "setting": "[16]", "value": -4.48}, {"measurement": "inhibition", "setting": "Cannabinoid receptor 2 [9]", "value": "< 50", "unit": "%"}, {"measurement": "IC50", "setting": "Cannabinoid receptor 2 [10]", "value": "Not Active"}]}
